Assay results pooled from the literature.
Compare with care: the assays were run in different laboratories.
Target: Adenosine receptor A3 (ADORA3, Homo sapiens, UniProt P0DMS8)
Residues used in one study (P0DMS8 1-318): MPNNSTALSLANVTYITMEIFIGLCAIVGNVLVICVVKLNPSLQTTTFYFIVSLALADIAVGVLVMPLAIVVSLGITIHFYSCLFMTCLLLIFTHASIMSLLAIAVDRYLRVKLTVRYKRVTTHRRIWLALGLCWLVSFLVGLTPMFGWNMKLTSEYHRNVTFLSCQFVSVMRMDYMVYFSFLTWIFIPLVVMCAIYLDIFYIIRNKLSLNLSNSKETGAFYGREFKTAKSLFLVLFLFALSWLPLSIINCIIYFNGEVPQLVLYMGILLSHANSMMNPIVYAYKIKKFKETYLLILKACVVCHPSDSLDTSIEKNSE

CC(C)Cn1cnc2c(N)nc3ccccc3c21 — inhibition (ligand displacement, radioligand; 10 µM): 16%
COCCN(CCOC)C(=O)[C@@]12C[C@@H]1[C@@H](n1cnc3c(N)nc(Cl)nc31)[C@H](O)[C@@H]2O — inhibition (ligand displacement, radioligand; 10 µM): 51%
c1ccc(C(NCCNC(c2ccccc2)c2ccccc2)c2ccccc2)cc1 — inhibition (cell-free assay; 10 µM): 70%
CCN(CC)CCCC[C@H](NC(=O)[C@H](CC(C)C)NC(=O)[C@H](C)NC(=O)[C@H](Cc1ccccc1)NC(=O)c1ccc(C(C)(C)C)cc1)C(=O)N[C@@H](CO)C(=O)OC — remaining binding (ligand displacement, radioligand; 10 µM): 96.9%
O=C(Nc1cccnn1)N1CCN([C@@H]2CCOc3cc(C(F)(F)F)ccc32)CC1 — inhibition (ligand displacement; 20 µM): 25%
COCc1c(-c2cc3cc(C)cc(OC)c3s2)c2c(N)ncnn2c1CN1CCNC(=O)C1 — inhibition (ligand displacement, radioligand; 10 µM): 39%
CN(CCN1CCC(OC(=O)Nc2ccccc2-c2ccccc2)CC1)C(=O)c1ccc(CN2CCC(C(N)=O)CC2)cc1 — inhibition (ligand displacement, radioligand; 1 µM): -12%
C[C@H](C(=O)N[C@H]1COc2ccccc2[C@@H]1S(C)(=O)=O)c1ccc(F)cc1 — inhibition (cell-free assay; 10 µM): 11%
CCCCSC[C@@]12C[C@@H]1[C@@H](n1cnc3c(NC(C4CCCC4)C4CCCC4)nc(Cl)nc31)[C@H](O)[C@@H]2O — inhibition (ligand displacement, radioligand; 10 µM): 33%
COc1ccc(S(=O)(=O)N2CCCCC2)cc1C — inhibition (ligand displacement, radioligand; 10 µM): < 30%
CC(C)N1CCC[C@H]1CNC(=O)c1cn(C2CCCC2)c(=O)c2c1c1ccccc1n2C — inhibition (ligand displacement, radioligand; 10 µM): 14%
CCOC(=O)[C@@]12C[C@@H]1[C@@H](n1cnc3c(N[C@H](C4CCC4)C4CC4)nc(I)nc31)[C@H](O)[C@@H]2O — inhibition (ligand displacement, radioligand; 10 µM): 88%
CCNC(=O)[C@H]1O[C@@H](n2cnc3c(N)ncnc32)[C@H](O)[C@@H]1O — Emax (β-arrestin recruitment, agonist; HEK-293T): 99.5%
